Data as given in ChEMBL document CHEMBL3227985, “N-Alkylated 2-aminotetralins: central dopamine-receptor stimulating activity” (J Med Chem, 1979).
The source made the active and inactive calls. No cut-off for these calls is given here.

How the values were obtained:
[1] = tested on: Rattus norvegicus; test: Central dopamine receptor stimulating activity in Sprague-Dawley rat assessed as reduction in DOPA accumulation in limbic region of brain at 2 umol/kg, sc by spectrophotometric method; assay type: functional; settings: Limbic system
In short: (§1)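 Male Sprague-Dawley rats (200-350 g), reserpinized. Compounds dissolved in saline immediately before use, neutral pH, 10 mL/kg, given sc over a dose range. Aromatic-L-amino-acid decarboxylase inhibited (100 mg/kg). Dopa and 5-HTP accumulation measured spectrophotometrically in striatum, limbic forebrain and remaining hemispheral portions. ED50 = dose giving 50% of maximal reduction versus control portions, estimated from dose-response curves. Experiments run 9–12 a.m.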

[2] = tested on: Rattus norvegicus; test: Central dopamine receptor stimulating activity in Sprague-Dawley rat assessed as reduction in DOPA accumulation in striatum of brain at 2 umol/kg, sc by spectrophotometric method; assay type: functional; in short: as §1
[3] = tested on: Rattus norvegicus; test: Central noradrenaline receptor stimulating activity in Sprague-Dawley rat assessed as reduction in DOPA accumulation in hemispheral portion of cerebrum at 2 umol/kg, sc by spectrophotometric method; assay type: functional, organism-based; in short: as §1
[4] = tested on: Rattus norvegicus; test: Central serotonin receptor stimulating activity in Sprague-Dawley rat assessed as reduction in 5-HTP accumulation in limbic region of brain at 2 umol/kg, sc by spectrophotometric method; assay type: functional, organism-based; settings: Limbic system; in short: as §1
[5] = tested on: Rattus norvegicus; test: Central serotonin receptor stimulating activity in Sprague-Dawley rat assessed as reduction in 5-HTP accumulation in striatum of brain at 2 umol/kg, sc by spectrophotometric method; assay type: functional, organism-based; in short: as §1
[6] = tested on: Rattus norvegicus; test: Central serotonin receptor stimulating activity in Sprague-Dawley rat assessed as reduction in 5-HTP accumulation in hemispheral portion of cerebrum at 2 umol/kg, sc by spectrophotometric method; assay type: functional, organism-based; in short: as §1
[7] = tested on: Rattus norvegicus; test: Central dopamine receptor stimulating activity in reserpenized Sprague-Dawley rat assessed as duration of action of motor activity at 2 umol/kg, sc measured 6 hrs post-reserpine challenge by motility meter analysis; assay type: functional
In short: (§2)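 Male Sprague-Dawley rats (200-350 g) given reserpine 10 mg/kg ip 6 h before testing. Drug in saline, 2 µmol/kg sc in the neck. Rats then placed singly in photocell motility meters. Counts recorded per 5-min period until effect ceased (<10 counts/5 min), giving duration and AUC. Means of four to six recordings. Testing 1–6 p.m.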

[8] = tested on: Rattus norvegicus; test: Central dopamine receptor stimulating activity in reserpenized Sprague-Dawley rat assessed as latency period of motor activity at 2 umol/kg, sc measured 6 hrs post-reserpine challenge by motility meter analysis; assay type: functional; in short: as §2
[9] = tested on: Rattus norvegicus; test: Toxicity in sc dosed Sprague-Dawley rat assessed as gross behaviour at ED50; assay type: organism-based; settings: in vivo

SMILES: CCCN(CC)C1CCc2c(cccc2OC)C1.Cl (stereo not drawn)
- ED50 [1]: 0.065 µmol/kg
- ED50 [2]: 0.062 µmol/kg
- Activity [3]: inactive
- Activity [4]: inactive
- Activity [5]: inactive
- Activity [6]: inactive
- Time [7]: 96 min
- Time [8]: 13 min
- Activity [9]: Non-toxic

SMILES: Br.NC1CCc2c(O)cccc2C1 (stereo not drawn)
- ED50 [1]: > 5 µmol/kg
- Activity [3]: inactive
- Activity [4]: inactive
- Activity [5]: inactive
- Activity [6]: inactive
- Activity [9]: Non-toxic

SMILES: Br.CC(C)NC1CCc2c(O)cccc2C1 (stereo not drawn)
- ED50 [1]: > 5 µmol/kg
- Activity [3]: inactive
- Activity [4]: inactive
- Activity [5]: inactive
- Activity [6]: inactive
- Activity [9]: Non-toxic

SMILES: CCCCCN(CCC)C1CCc2c(O)cccc2C1.Cl (stereo not drawn)
- ED50 [1]: 0.01 µmol/kg
- ED50 [2]: 0.019 µmol/kg
- Activity [3]: inactive
- Activity [4]: inactive
- Activity [5]: inactive
- Activity [6]: inactive
- Time [7]: 75 min
- Time [8]: 0 min
- Activity [9]: Non-toxic

SMILES: Br.CCCCCNC1CCc2c(O)cccc2C1 (stereo not drawn)
- ED50 [1]: > 5 µmol/kg
- Activity [3]: inactive
- Activity [4]: inactive
- Activity [5]: inactive
- Activity [6]: inactive
- Activity [9]: Non-toxic

SMILES: CCN(CC)C1CCc2c(cccc2OC)C1.Cl (stereo not drawn)
- Activity [3]: inactive
- Activity [4]: inactive
- Activity [5]: inactive
- Activity [6]: inactive
- Activity [9]: Non-toxic

SMILES: CCCN(CCC)C1CCc2c(cccc2OC)C1.Cl (stereo not drawn)
- ED50 [1]: 0.013 µmol/kg
- ED50 [2]: 0.018 µmol/kg
- Activity [3]: inactive
- Activity [4]: inactive
- Activity [5]: inactive
- Activity [6]: inactive
- Time [7]: 122 min
- Time [8]: 15 min
- Activity [9]: Non-toxic

SMILES: Br.Oc1cccc2c1CCC(N1CCCCC1)C2 (stereo not drawn)
- ED50 [1]: > 5 µmol/kg
- Activity [3]: inactive
- Activity [4]: inactive
- Activity [5]: inactive
- Activity [6]: inactive
- Activity [9]: Non-toxic

SMILES: Br.CCN(CC)C1CCc2c(O)cccc2C1 (stereo not drawn)
- ED50 [1]: 0.077 µmol/kg
- ED50 [2]: 0.071 µmol/kg
- Activity [3]: inactive
- Activity [4]: inactive
- Activity [5]: inactive
- Activity [6]: inactive
- Time [7]: 54 min
- Time [8]: 0 min
- Activity [9]: Non-toxic

SMILES: CCCN(CCc1ccccc1)C1CCc2c(O)cccc2C1.Cl (stereo not drawn)
- ED50 [1]: 0.022 µmol/kg
- ED50 [2]: 0.017 µmol/kg
- Activity [3]: inactive
- Activity [4]: inactive
- Activity [5]: inactive
- Activity [6]: inactive
- Time [7]: 53 min
- Time [8]: 0 min
- Activity [9]: Non-toxic

SMILES: CCCCCN(CCC)C1CCc2c(cccc2OC)C1.O=C(O)C(=O)O (stereo not drawn)
- ED50 [1]: 0.092 µmol/kg
- ED50 [2]: 0.101 µmol/kg
- Activity [3]: inactive
- Activity [4]: inactive
- Activity [5]: inactive
- Activity [6]: inactive
- Time [7]: 93 min
- Time [8]: 15 min
- Activity [9]: Non-toxic

SMILES: Br.CCCNC1CCc2c(O)cccc2C1 (stereo not drawn)
- ED50 [1]: 0.04 µmol/kg
- ED50 [2]: 0.046 µmol/kg
- Activity [3]: inactive
- Activity [4]: inactive
- Activity [5]: inactive
- Activity [6]: inactive
- Time [7]: 45 min
- Time [8]: 0 min
- Activity [9]: Non-toxic

SMILES: CCCN(CCC)C1CCc2c(ccc(OC)c2OC)C1.Cl (stereo not drawn)
- ED50 [1]: 0.057 µmol/kg
- ED50 [2]: 0.058 µmol/kg
- Activity [3]: inactive
- Activity [4]: inactive
- Activity [5]: inactive
- Activity [6]: inactive
- Activity [9]: Non-toxic

SMILES: CCCCN(CCCC)C1CCc2c(cccc2OC)C1.Cl (stereo not drawn)
- Activity [3]: inactive
- Activity [4]: inactive
- Activity [5]: inactive
- Activity [6]: inactive
- Activity [9]: Non-toxic

SMILES: COc1cccc2c1CCC(N(C)C)C2.Cl (stereo not drawn)
- Activity [3]: inactive
- Activity [4]: inactive
- Activity [5]: inactive
- Activity [6]: inactive
- Activity [9]: Non-toxic

SMILES: CNC1CCc2c(cccc2OC)C1.Cl (stereo not drawn)
- Activity [3]: inactive
- Activity [4]: inactive
- Activity [5]: inactive
- Activity [6]: inactive
- Activity [9]: Non-toxic

SMILES: COc1cccc2c1CCC(NC(C)C)C2.Cl (stereo not drawn)
- ED50 [1]: > 5 µmol/kg
- Activity [3]: inactive
- Activity [4]: inactive
- Activity [5]: inactive
- Activity [6]: inactive
- Activity [9]: Non-toxic

SMILES: Br.CCNC1CCc2c(O)cccc2C1 (stereo not drawn)
- ED50 [1]: 0.072 µmol/kg
- ED50 [2]: 0.066 µmol/kg
- Activity [3]: inactive
- Activity [4]: inactive
- Activity [5]: inactive
- Activity [6]: inactive
- Time [7]: 50 min
- Time [8]: 3 min
- Activity [9]: Non-toxic

SMILES: Br.CCCN(CCC)C1CCc2c(ccc(O)c2O)C1 (stereo not drawn)
- ED50 [1]: 0.007 µmol/kg
- ED50 [2]: 0.007 µmol/kg
- Activity [3]: inactive
- Activity [4]: inactive
- Activity [5]: inactive
- Activity [6]: inactive
- Time [7]: 193 min
- Time [8]: 0 min
- Activity [9]: Non-toxic

SMILES: CCCCNC1CCc2c(cccc2OC)C1.Cl (stereo not drawn)
- Activity [3]: inactive
- Activity [4]: inactive
- Activity [5]: inactive
- Activity [6]: inactive
- Activity [9]: Non-toxic

SMILES: CCCN(CCc1ccccc1)C1CCc2c(cccc2OC)C1.Cl (stereo not drawn)
- ED50 [1]: 0.29 µmol/kg
- ED50 [2]: 0.24 µmol/kg
- Activity [3]: inactive
- Activity [4]: inactive
- Activity [5]: inactive
- Activity [6]: inactive
- Activity [9]: Non-toxic

SMILES: CCCNC1CCc2c(cccc2OC)C1.Cl (stereo not drawn)
- ED50 [1]: 0.37 µmol/kg
- ED50 [2]: 0.43 µmol/kg
- Activity [3]: inactive
- Activity [4]: inactive
- Activity [5]: inactive
- Activity [6]: inactive
- Activity [9]: Non-toxic

SMILES: CCCCCNC1CCc2c(cccc2OC)C1.Cl (stereo not drawn)
- Activity [3]: inactive
- Activity [4]: inactive
- Activity [5]: inactive
- Activity [6]: inactive
- Activity [9]: Non-toxic

SMILES: CCNC1CCc2c(cccc2OC)C1.Cl (stereo not drawn)
- Activity [3]: inactive
- Activity [4]: inactive
- Activity [5]: inactive
- Activity [6]: inactive
- Activity [9]: Non-toxic

SMILES: Br.CCCCNC1CCc2c(O)cccc2C1 (stereo not drawn)
- ED50 [1]: > 5 µmol/kg
- Activity [3]: inactive
- Activity [4]: inactive
- Activity [5]: inactive
- Activity [6]: inactive
- Activity [9]: Non-toxic

SMILES: Br.CCCCCN(C)C1CCc2c(O)cccc2C1 (stereo not drawn)
- ED50 [1]: 0.37 µmol/kg
- ED50 [2]: 0.28 µmol/kg
- Activity [3]: inactive
- Activity [4]: inactive
- Activity [5]: inactive
- Activity [6]: inactive
- Activity [9]: Non-toxic

SMILES: CCN(C)C1CCc2c(cccc2OC)C1.Cl (stereo not drawn)
- Activity [3]: inactive
- Activity [4]: inactive
- Activity [5]: inactive
- Activity [6]: inactive
- Activity [9]: Non-toxic

SMILES: Br.CCCCN(CCCC)C1CCc2c(O)cccc2C1 (stereo not drawn)
- ED50 [1]: 2.9 µmol/kg
- ED50 [2]: 2.7 µmol/kg
- Activity [3]: inactive
- Activity [4]: inactive
- Activity [5]: inactive
- Activity [6]: inactive
- Activity [9]: Non-toxic

SMILES: Br.CN(C)C1CCc2c(O)cccc2C1 (stereo not drawn)
- ED50 [1]: 0.39 µmol/kg
- ED50 [2]: 0.19 µmol/kg
- Activity [3]: inactive
- Activity [4]: inactive
- Activity [5]: inactive
- Activity [6]: inactive
- Activity [9]: Non-toxic

SMILES: COc1cccc2c1CCC(N1CCCCC1)C2.Cl (stereo not drawn)
- Activity [3]: inactive
- Activity [4]: inactive
- Activity [5]: inactive
- Activity [6]: inactive
- Activity [9]: Non-toxic

SMILES: Br.CNC1CCc2c(O)cccc2C1 (stereo not drawn)
- ED50 [1]: 1.1 µmol/kg
- ED50 [2]: 1.2 µmol/kg
- Activity [3]: inactive
- Activity [4]: inactive
- Activity [5]: inactive
- Activity [6]: inactive
- Activity [9]: Non-toxic

SMILES: CCCN(CC(C)(C)C)C1CCc2c(cccc2OC)C1.Cl (stereo not drawn)
- ED50 [1]: 0.19 µmol/kg
- ED50 [2]: 0.19 µmol/kg
- Activity [3]: inactive
- Activity [4]: inactive
- Activity [5]: inactive
- Activity [6]: inactive
- Activity [9]: Non-toxic

SMILES: COc1cccc2c1CCC(N)C2.Cl (stereo not drawn)
- Activity [3]: inactive
- Activity [4]: inactive
- Activity [5]: inactive
- Activity [6]: inactive
- Activity [9]: Non-toxic

SMILES: CCCN(C(C)C)C1CCc2c(cccc2OC)C1.Cl (stereo not drawn)
- Activity [3]: inactive
- Activity [4]: inactive
- Activity [5]: inactive
- Activity [6]: inactive
- Activity [9]: Non-toxic

SMILES: CCCCCN(C)C1CCc2c(cccc2OC)C1.Cl (stereo not drawn)
- Activity [3]: inactive
- Activity [4]: inactive
- Activity [5]: inactive
- Activity [6]: inactive
- Activity [9]: Non-toxic
